The list is not random: actives were taken first. Their share in the collection is about 2.5%.
Fh CTSL1 inh: counter-screen for PFM18AAP inhibitors: inhibitors of F. hepatica cathepsin L1 | 300,000 tested, 0.49% active | inhibition, % at 5.96 µM | recombinant F. hepatica cathepsin L1, Z-Leu-Arg-MCA fluorescence;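 active = inhibition above the mean of all tested compounds plus 3 SD, set per screening campaign, cut at about 17% in these data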
GSTO1 counter: GSTO1 inhibition, counter-screen for RBBP9 inhibitors; P78417; recombinant GSTO1, activity-based probe fluorescence polarization; inhibition, % at 5.96 µM; 300,000 tested, 1.1% active;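 active = inhibition above the campaign mean inhibition plus 3 SD, cut at about 35% in these data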
Target sequence (P78417 whole entry, looked up): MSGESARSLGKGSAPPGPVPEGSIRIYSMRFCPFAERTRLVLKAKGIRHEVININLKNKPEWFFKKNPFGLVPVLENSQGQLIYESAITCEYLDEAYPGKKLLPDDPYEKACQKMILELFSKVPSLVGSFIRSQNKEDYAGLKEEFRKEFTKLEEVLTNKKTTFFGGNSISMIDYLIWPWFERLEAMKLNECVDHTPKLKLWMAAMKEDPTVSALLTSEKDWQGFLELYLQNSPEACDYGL
TDP2 inh: blocks human TDP2 phosphodiesterase activity; O95551; recombinant TDP2, T5PNP hydrolysis, p-nitrophenol absorbance 415 nm; inhibition, % at 12.8 µM; 370,000 tested, 0.34% active;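 active = inhibition above the mean of all tested compounds plus 3 SD, set per campaign, cut at about 25% in these data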
Target sequence (O95551 whole entry, looked up): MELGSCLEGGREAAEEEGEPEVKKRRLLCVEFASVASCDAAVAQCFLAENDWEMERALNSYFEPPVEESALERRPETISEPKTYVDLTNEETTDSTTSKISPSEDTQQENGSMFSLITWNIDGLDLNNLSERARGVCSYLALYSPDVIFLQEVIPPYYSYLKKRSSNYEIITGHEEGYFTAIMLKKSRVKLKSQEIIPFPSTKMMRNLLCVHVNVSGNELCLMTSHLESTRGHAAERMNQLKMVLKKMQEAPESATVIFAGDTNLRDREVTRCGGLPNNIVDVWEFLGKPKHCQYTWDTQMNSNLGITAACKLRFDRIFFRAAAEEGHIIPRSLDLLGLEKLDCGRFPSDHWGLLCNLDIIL
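Test system: human TDP2 enzyme; Input: 120 nM TDP2 per well; Buffer or medium: Mg2+-containing Tris-HCl buffer, pH 7.5; Reagent: 5 mM T5PNP; Dosing: 12.8 µM single point, 1% DMSO; Incubation: reaction 2 h, 37 °C; Detection: p-Nitrophenol epi absorbance; Read-out: % inhibition relative to enzyme-containing and enzyme-free wells; Replicates: single well per compound.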
PRMT1 FP inh: blocks human protein arginine methyltransferase 1; inhibition, % at 2.79 µM; recombinant PRMT1, activity-based probe fluorescence polarization; 370,000 tested, 1.3% active; Q99873;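 active = inhibition above about 21% made by adding two undisclosed values, limit read from the data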
PAD4 FP inh: blocks human protein arginine deiminase 4. Q9UM07. recombinant PAD4, RCA probe fluorescence polarization. inhibition, % at 6.36 µM. 330,000 tested, 0.41% active. AID 485272;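 active = percent inhibition above a cutoff equal to the mean of all tested compounds plus 3 SD, cut at about 15% in these data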
GSTO1 inh conf: confirmation of human GSTO1 inhibitors; inhibition, % at 5.96 µM; shares compounds with GSTO1 counter; recombinant GSTO1, probe fluorescence polarization; AID 2176; 2,400 tested, 54% active;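 active = inhibition above the primary screen's cutoff, its mean inhibition plus 3 SD, cut at about 35% in these data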;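 note: loss of polarization as inhibitors block binding of rhodamine sulfonate ester activity probe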
GSTO1 recomb ABPP: inhibitors of recombinant human GSTO1. shares compounds with GSTO1 counter. gel ABPP SE-Rh probe fluorescence. inhibition, % at 1 µM. 130 tested, 30% active;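 active = inhibition of the enzyme GSTO1 above about 75%, limit read from the data; inactive = inhibition below that limit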
Each line names hits and unclear results; the compound was inactive in the other large screens (follow-up assays come after a bar, where shown).

O=c1cc(CCl)nc(Cc2c(Cl)cccc2Cl)[nH]1	GSTO1 counter 92.5 | GSTO1 inh conf 96.9 | GSTO1 recomb ABPP 82.0
Cc1onc(-c2ccccc2)c1C(=O)NNC(=O)c1ccccc1O	GSTO1 counter 47.0 | GSTO1 inh conf inactive
O=C(CCl)N1N=C(c2cccs2)CC1c1ccco1 (stereo unspecified)	Fh CTSL1 inh 27, GSTO1 counter 92 | GSTO1 inh conf 100
Cc1cc(NS(=O)(=O)c2ccc(NC(=O)c3ccco3)cc2)nc(C)n1	none
c1ccc(Cn2ccc3ccc(-c4ccc5ccn(Cc6cccc(-c7ccsc7)c6)c5c4)cc32)cc1	none (no result: Fh CTSL1 inh, GSTO1 counter, PAD4 FP inh)
COc1cc(/C=N/NC(=O)c2ccncc2)c([N+](=O)[O-])cc1OC	none
O=C(Nc1ccccc1)c1ccc2nc(-c3ccco3)c(-c3ccco3)nc2c1	GSTO1 counter 57, PRMT1 FP inh 38 | GSTO1 inh conf inactive
CCCCN(C)c1c2c(nc3ncnn13)CCCC2	none (no result: Fh CTSL1 inh, GSTO1 counter, PAD4 FP inh)
COc1ccc(/C=C(\NC(=O)c2ccccc2)C(=O)N2CCN(C)CC2)cc1OC	none
COc1cc(S(=O)(=O)N(Cc2cccnc2)Cc2ccco2)ccc1-n1cnnn1	GSTO1 counter 40 | GSTO1 inh conf inactive
CCN(CC(=O)NCc1ccc(Cl)cc1)C(=O)CSCC(=O)Nc1cccc(C)c1	GSTO1 counter 43.5 | GSTO1 inh conf inactive
COC(CN(C(=O)CCl)C(C(=O)NC1CCCCC1)c1ccc(C)cc1)OC (stereo unspecified)	Fh CTSL1 inh 78, GSTO1 counter 93 | GSTO1 inh conf 91 | GSTO1 recomb ABPP inactive
CCC(=O)N(C1=C(NC)C(=O)c2ccccc2C1=O)C(C)C	GSTO1 counter 50.2 | GSTO1 inh conf inactive
CCOC(=O)C(=O)Nc1cc(C)nn1-c1nc2ccccc2[nH]1	GSTO1 counter 45 | GSTO1 inh conf inactive
COCCCN1C(=O)[C@H](CC(=O)NCC2CCCCC2)[C@]2(C(=O)OC)CCCCC=C12	none (no result: Fh CTSL1 inh, GSTO1 counter, PAD4 FP inh)
C[C@@H]1OC(C2CCCCC2)N(C)[C@H]2C[C@H]3c4cc(N5CCOCC5)ccc4CCN3C[C@@H]12 (stereo partly specified)	none (no result: Fh CTSL1 inh, GSTO1 counter, PAD4 FP inh)
O=c1cc(CCl)nc2sc3ccccc3n12	GSTO1 counter 89 | GSTO1 inh conf 100 | GSTO1 recomb ABPP 87
COC1=CC(=O)CC(C)C12Oc1cc(OC)cc(OC)c1C2=O (stereo unspecified)	GSTO1 counter 47.1 | GSTO1 inh conf inactive
COC(=O)c1ccc(-n2c(CCC(=O)O)ccc2-c2ccccc2)cc1	none (no result: TDP2 inh, PRMT1 FP inh)
S=c1[nH]c2ccccc2n2c(=S)[nH]nc12	GSTO1 counter 59 | GSTO1 inh conf 39
CC(C)C[C@H]1COc2cccc(N3CCSCC3)c2S(=O)(=O)N1C	none (no result: Fh CTSL1 inh, GSTO1 counter, PAD4 FP inh)
COC(=O)CCCC1=CC2=C(c3ccccc3)C(=O)C(C)(OC(=O)C3CCCC3)C(=O)C2=CN1Cc1ccc(OC)cc1 (stereo unspecified)	GSTO1 counter 41 | GSTO1 inh conf inactive
CN=C1S/C(=C/c2cc(C)n(Cc3ccccc3)c2C)C(=O)N1C	none (no result: Fh CTSL1 inh, GSTO1 counter, PAD4 FP inh)
COCc1cc(C)nc(SCC(=O)c2ccc(O)c(O)c2)c1C#N	GSTO1 counter 47.6 | GSTO1 inh conf inactive
Cn1c(=O)oc2cc(NC(=O)CCl)ccc21	GSTO1 counter 76.0 | GSTO1 inh conf 86.7
N#CC1(c2nc3ccccc3[nH]2)CC1c1ccc2c(c1)OCO2 (stereo unspecified)	GSTO1 counter 46 | GSTO1 inh conf inactive
Cc1cc(Nc2cccc(C(=O)O)c2)n2ncnc2n1	GSTO1 counter 86 | GSTO1 inh conf inactive
Cc1ccc(C)c(S(=O)(=O)/N=C2\C=C(NS(=O)(=O)c3ccccc3)C(=O)c3ccccc32)c1	GSTO1 counter 82.3 | GSTO1 inh conf 48.3
CC(C)OP(=O)(OC(C)C)C1(NS(=O)(=O)c2ccc(Cl)cc2)C=C(Cl)C(=O)C(Cl)=C1	GSTO1 counter 62.0, PRMT1 FP inh 29.9 | GSTO1 inh conf 43.6
COc1ccc(C(C(=O)NC2CCCCC2)N(C(=O)CCl)c2cccc(Cl)c2)cc1 (stereo unspecified)	GSTO1 counter 81 | GSTO1 inh conf 90 | GSTO1 recomb ABPP 83
CC1CCC2(CCC(=O)N2CCCO)CC1 (stereo unspecified)	none (no result: Fh CTSL1 inh, GSTO1 counter, PAD4 FP inh)
COc1cc(OC)c([N+](=O)[O-])cc1/C=N/NC(=O)c1ccncc1	GSTO1 counter 49 | GSTO1 inh conf inactive
COc1ccc(CN[C@@H]2CC[C@@]34CCCN3C(=O)CCC[C@H]4C2)cc1OC	none (no result: Fh CTSL1 inh, GSTO1 counter, PAD4 FP inh)
S=C(Nc1ccc(N2CCOCC2)cc1)Nc1ccc2nc(-c3ccco3)c(-c3ccco3)nc2c1	GSTO1 counter 50, PRMT1 FP inh 43 | GSTO1 inh conf inactive
CCc1cc(=O)oc2cc(OC(C)=O)cc(OC(C)=O)c12	GSTO1 counter 47.1 | GSTO1 inh conf inactive
COc1ccc(NC(=O)NC(C)(C(F)(F)F)C(F)(F)F)cc1	none
CC(=O)N(C(C)=O)n1c(C)nc2sc3c(c2c1=O)CCCC3	none
N#CC(C#N)=C1NC2(CCCCC2)Cc2ccccc21	none
Cc1ccc(-n2nc3ccc(N)cc3n2)cc1Cl	GSTO1 counter 44 | GSTO1 inh conf inactive
COc1ccc(-c2cc(C(=O)O)c3c(C)nn(-c4ccccn4)c3n2)cc1	none
CC1=NN(c2ccc(C(=O)O)cc2)C(=O)/C1=C\c1ccc(OC(=O)c2cccs2)cc1	GSTO1 counter 54.5 | GSTO1 inh conf inactive
Nn1c(SCC(=O)Nc2ccc(OCc3ccccc3)cc2)nnc1-c1cc(-c2ccc(F)cc2)n[nH]1	none (no result: Fh CTSL1 inh, GSTO1 counter, PAD4 FP inh)
CC(/C=C/C1[C@H](C)C[C@H](O[C@@H]2O[C@H](CO)[C@@H](O)[C@H](O)[C@H]2O)CC1(C)C)O[C@H]1O[C@H](CO)[C@@H](O)[C@H](O)[C@H]1O (stereo partly specified)	none
CCCCCCCCN1CN2Cc3ccccc3C2CS1(=O)=O (stereo unspecified)	none (no result: Fh CTSL1 inh, GSTO1 counter, PAD4 FP inh)
C=CCN1[C@H](C)COc2cccc(N3CCCC3)c2S1(=O)=O	none (no result: Fh CTSL1 inh, GSTO1 counter, PAD4 FP inh)
C=CCN(C)CC#Cc1ccccc1C	none (no result: Fh CTSL1 inh, GSTO1 counter, PAD4 FP inh)
COc1ccc(S[C@]2(C(=O)N3CCOCC3)CC(=O)N(c3ccccc3)[C@@H]2c2ccc(OC)cc2)cc1	none (no result: Fh CTSL1 inh, GSTO1 counter, PAD4 FP inh)
COc1ccc(S(=O)(=O)N2CCOCC2)cc1NC(=O)CN1CCN(C)CC1	GSTO1 counter 38 | GSTO1 inh conf inactive
Cc1ccc(-n2c(SCC(=O)NN=Cc3ccc(-c4ccccc4)cc3)nnc2-c2ccccc2)cc1	none (no result: Fh CTSL1 inh, GSTO1 counter, PAD4 FP inh)
CCN(CC)C(=O)c1oc(=O)c2ccccc2c1-c1ccc(C)cc1	none (no result: Fh CTSL1 inh, GSTO1 counter, PAD4 FP inh)
CN1C(=O)/C(=C/c2ccc(-c3ccccc3[N+](=O)[O-])o2)SC1=Nc1ccc(Cl)c(C(=O)O)c1	GSTO1 counter 72 | GSTO1 inh conf 79
COc1ccc(CN(C)C(C#Cc2ccccc2)Cc2ccccc2)c(OC)c1 (stereo unspecified)	none (no result: Fh CTSL1 inh, GSTO1 counter, PAD4 FP inh)
N#Cc1ccc(/C=C2\CC3(OC(=O)c4ccc(Cl)cc4)CCCN2C3)cc1 (stereo unspecified)	none (no result: Fh CTSL1 inh, GSTO1 counter, PAD4 FP inh)
Cc1cc(/C=C2\SC(=S)NC2=O)c(C)n1-c1cccc(O)c1	GSTO1 counter 53.5 | GSTO1 inh conf 51.3
